Data set [1] deals with MCF10A human cells. The settings on record: 0.27 to 27 μmol/L; cited from earlier work.
Data set [2] deals with defibrinated erythrocytes. To be noted: enterocin AS-48 at 5–20 μmol/L; cited from earlier work.
The test system of data set [3] is CCDC18Co human cells. The settings on record: 0.27 to 27 μmol/L; cited from earlier work.
Data set [4] concerns L. monocytogenes. The settings on record: as reported; cited from earlier work.
Data set [5] deals with L. monocytogenes ATCC 19115. In words: Inhibition of biofilm formation, crystal violet. It counts as cell-based, Listeria monocytogenes. The settings on record: sodium lactate at 5 % (positive control); 37 °C, 24 h, crystal violet A570. The essentials: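 Test compound stock mixed with L. monocytogenes at 10^6 CFU/mL to final 2, 4 and 8 μg/mL, grown in microplate wells. Phosphate buffer (pH 7.0) served as negative control. Planktonic cells removed, wells washed twice with phosphate buffer, then stained 30 min with 0.1 % crystal violet and rinsed. Bound dye eluted with 95 % ethanol. Run in triplicate.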

Regarding enterocin AS-48, the Cytotoxicity entry in data set [1] and in data set [3] was “no cytotoxicity” in each case. In addition, in data set [2], the percent hemolysis is recorded as 3%–22.6. Also, the MIC in data set [4] is 0.1 µg/mL.
As for `CC(O)C(=O)[O-].[Na+]` (centres unmarked) [sodium lactate], in data set [5], the “inhibition rate of biofilm formation” value is reported as 54.36%.
